# Source: PubChem
# Beta cell apopt – inhibitors of cytokine-induced beta cell apoptosis, primary screen, luminescence; protection from apoptosis, % (no concentration beside the values); 0.8% of 300,000 active; AID 435005, 2010; INS-1E cytokine-induced death, ATP luminescence, 48 h; percent of positive-control rescue, neutral wells zero;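 active means Every replicate reaches about 75%, or at least half do and their mean reaches it too, limit read from the data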;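 further: 0% = cytokine-treated negative control wells and 100% = positive control rescue; higher means more ATP so stronger rescue from cytokine killing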
# XBP1 UPR activ – activators of adaptive XBP1 UPR arm, primary screen, cell-based, CHO-XBP1 luciferase reporter, luminescence, uHTS; activation, % at 20 µM; IRE1-XBP1 UPR activation; percent of tunicamycin response, DMSO as zero; 0.33% of 330,000 active; AID 463104, 2010;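 active means versus positive control, 20 µM dose yields 30% or more activation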;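 further: 100% = tunicamycin at 10 µg/mL and 0% = DMSO only wells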
#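 assay system = CHO-XBP1 luciferase reporter cells | amount = 1000 cells/well | buffer or medium = F12 plus 10% FBS | compound dosing = single point, 20 µM final compound, 1% DMSO | incubation = 16-18 h cell attachment at 37 °C, then 6 h compound exposure | detection = Steady-Glo luminescence read | controls = tunicamycin 10 µg/mL and vehicle-only wells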
# CSC inhib – cancer stem cell viability inhibitors, primary screen, luminescence; inhibition, % at 7.5 µM; cancer stem cell-like cells viability; AID 2717, 2010; 1.1% of 300,000 active; in the data active means inhibition above about 75%; tested in HMLE shEcad cells
# Mdm2 MdmX PPI – inhibitors of human Mdm2-MdmX association, primary screen, cell-based, luminescence, split luciferase, SaOS-2, uHTS; Protein Mdm4 (Homo sapiens) + E3 ubiquitin-protein ligase Mdm2 (Homo sapiens), …; SaOS-2 split-luciferase Mdm2/MdmX complementation; inhibition, % at 8 µM; 3% of 330,000 active;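 active means inhibition of at least 50% at 8 µM in the primary screen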
# T cruzi repl – inhibitors of intracellular T. cruzi growth, primary screen, luminescence, NIH3T3 host cells | T. cruzi beta-gal in NIH3T3, 90 h | inhibition, % (test concentration not listed) | 1.4% of 300,000 active;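 active means mean inhibition across valid replicates above about 55%, limit read from the data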;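 further: signal also drops with host cell toxicity which is not excluded here; 0% = plate median of DMSO wells and 100% = zero luminescence signal; higher percent means less beta-gal luminescence so fewer parasites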
#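 assay system = mouse NIH/3T3 fibroblasts infected with β-gal-expressing T. cruzi Tulahuen C4 | input = 5,000 NIH/3T3 host cells per well | buffer or medium = DMEM plus 2% FBS | timing = 3 h host attachment, then at least 90 h co-culture | measured by = GalScreen luminescence, 60 min | evaluation = luminescence reflecting intracellular parasite burden, expressed as percent inhibition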
# UPR CHOP act – activators of apoptotic CHOP UPR arm, primary screen, cell-based, CHO-CHOP luciferase reporter, luminescence, uHTS | UPR activation; percent of tunicamycin response over DMSO baseline | activation, % at 10 µM | 0.34% of 330,000 active;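 active means at 10 µM dose, activation of 40% or more, normalized to positive control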;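 further: 100% = tunicamycin at 10 µg/mL and 0% = DMSO alone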
#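 Test system: CHO CHOP reporter cells. Input: 500 CHO-CHOP cells per well. Medium: F12 with 10% FBS. Technique: luciferase luminescence. Measure: percent activation relative to tunicamycin control. Dosing: 10 µM compound, 0.5% DMSO. Timing: 16-18 h cell attachment, then 6 h compound exposure, 37 °C.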
# Mdm2-MdmX conf – Mdm2-MdmX complex disruptors, retested hits, confirmation, luminescence, single concentration; inhibition, % at 8 µM; 55% of 10,000 active; AID 489028, 2010; shares compounds with Mdm2 MdmX PPI; Mdm2-MdmX binding, luminescent assay; in the data active means inhibition above about 40%
# Full FLuc ctr – full-length luciferase signal inhibition, confirmation, counter-screen for Mdm2/MdmX interaction inhibitor project, cell-based, single concentration, SaOS-2 | inhibition, % at 8 µM | 77% of 6,200 active | AID 504607, 2011 | shares compounds with Mdm2 MdmX PPI | SaOS-2 full-length luciferase counterscreen, luminescence;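 active means mean inhibition at 8 µM reaching about 37%, which flags the compound as non-specific, limit read from the data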;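 further: p53-null SaOS-2 cells with luciferase driven by a doxycycline-inducible promoter; compound on cells about two nights before reading with doxycycline added after day one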
# The depositor's hits bear a star; · = no result shown. Sampled rows, rich in hits. Any-hit rate of the full collection: about 5%.
SMILES,Beta cell apopt,XBP1 UPR activ,CSC inhib,Mdm2 MdmX PPI,T cruzi repl,UPR CHOP act,Mdm2-MdmX conf,others
Cc1cc(C)c2nc(C(F)(F)F)nc(NCCCN3CCOCC3)c2c1,-5,1,3,26,45,-1,·,
O=C(CCCl)Nc1nc2c(s1)CCc1ccccc1-2,18,-4,47,68*,2,-1,62*,Full FLuc ctr=25
Cc1cc2c(cc1C)-c1c(ssc1=Nc1ccc(S(N)(=O)=O)cc1)C(C)(C)N2,28,8,-2,62*,26,3,40*,Full FLuc ctr=44*
CN(C)C(=O)CCSc1nnc(-c2ccncc2)o1,-6,0,-14,-24,-4,0,·,
Cc1sc(NC(=O)CSc2nnc(COc3ccc(Cl)cc3)n2C)c(C#N)c1C,3,1,6,52*,12,7,34,
CC(NC(=O)/C(C#N)=C1\N=C(NC(=O)c2ccco2)c2ccccc21)c1ccccc1 (stereo not drawn),0,-4,19,67*,9,2,12,
Cn1nc(-c2ccc(Cl)cc2)nc2c(=O)n(C)c(=O)nc1-2,99*,-4,119*,83*,56*,-9,80*,Full FLuc ctr=20
CCC(C)NC(=O)CSc1nnc(-c2c[nH]c3ccccc23)o1 (stereo not drawn),-2,0,1,-1,8,1,·,
CC(=O)OCC(=O)Nc1ccc([N+](=O)[O-])cc1Cl,-6,2,-14,-20,-4,-1,·,
CCc1ccccc1Nc1nc(N)nc(COC(=O)c2cccn2C)n1,-4,1,47,54*,4,3,62*,Full FLuc ctr=196*
N/C(=N\OC(=O)c1ccc(Cl)c(Cl)c1)c1ccccn1,2,-4,·,-136,-6,-2,·,
COC(=O)c1cc(NC(=O)c2c(Cl)nc3sccn23)cc(C(=O)OC)c1,24,19,2,68*,-8,-1,13,
CN1C(=O)/C(=C/c2cccc(Cl)c2)Sc2ccc(C(=O)N3CCCC3)cc21,6,-5,-10,73*,-5,2,13,
COc1ccc(C=C(c2nc3ccccc3s2)c2nc3ccccc3s2)cc1O,5,0,4,58*,24,3,45*,Full FLuc ctr=63*
Cc1cccn2c(=O)c3cc(C(=O)NC4CCCC4)n(C)c3nc12,-4,7,47,51*,5,3,51*,Full FLuc ctr=67*
CC(C)Cc1nc2oc3c(N4CCN(C)CC4)ncnc3c2c2c1CCCC2,·,·,·,·,22,·,·,
N#C/C(=C\c1cc2ccccc2nc1N1CCCCC1)C(N)=O,-2,·,-6,·,·,·,·,
O=[N+]([O-])c1cccnc1Oc1ccccc1F,-7,4,-9,18,-2,1,·,
CCOc1ccc(/C=C/c2c([N+](=O)[O-])c(=O)n(C)c(=O)n2C)cc1,1,-2,-7,34,-4,0,·,
CCN(CC)c1ccc(/C=N/NC(=O)c2ccco2)c(O)c1,93*,13,113*,59*,61*,0,57*,Full FLuc ctr=55*
Cc1cccc(CN2C(=O)c3ccccc3Sc3ccc(C(=O)NCCN4CCOCC4)cc32)c1,0,0,16,1,2,-2,·,
CCOCCCN1C(=O)C(O)=C(C(C)=O)C1c1cccs1 (stereo not drawn),-8,-3,-7,9,-7,2,·,
O=[N+]([O-])c1cc(Cl)cc(/C=N\Nc2ccccn2)c1O,109*,-1,112*,70*,57*,-1,77*,Full FLuc ctr=55*
Cc1oc(-c2ccc(Cl)cc2)nc1CN1CCC(C(=O)N2CCN(Cc3ccccc3)CC2)CC1,11,6,2,48,-27,2,·,
O=C(c1ccccc1Cl)N1N=C(c2ccc(Br)cc2)CC1c1nc2ccccc2[nH]1 (stereo not drawn),1,2,16,71*,25,5,50*,Full FLuc ctr=90*
SMILES,Beta cell apopt,XBP1 UPR activ,CSC inhib,Mdm2 MdmX PPI,T cruzi repl,UPR CHOP act,Mdm2-MdmX conf,others
COc1ccc2c(c1)O[C@H](c1ccc3c(c1)OCO3)[C@@H](OC(=O)N[C@H](C)C1CCCCC1)C2=O,43,21,19,59*,-2,4,26,
O=c1cc(Nc2ccc3c(c2)OCCO3)[nH]c(=O)n1-c1ccc(Br)cc1,·,-1,·,55*,-6,3,6,
CCOc1ccccc1C1C(C(=O)OC)=C(N)OC2=C1C(=O)CCC2 (stereo not drawn),·,2,·,-18,3,1,·,
COc1cccc(CNC(=O)c2cc3oc4ccccc4c3n2C)c1OC,-5,-4,37,97*,-2,0,96*,Full FLuc ctr=47*
O=C(c1ccc2c(c1)N(Cc1cccc(Cl)c1)C(=O)c1ccccc1S2(=O)=O)N1CCN(c2ccccn2)CC1,15,2,28,65*,44,2,20,
Cc1ccc(/C=C2\SC(=S)N(CCCC(=O)Nc3ccc(O)cc3)C2=O)cc1,-1,-1,34,93*,35,-7,89*,Full FLuc ctr=47*
O=C(N/N=C/c1ccc(O)c2ncccc12)c1cccc(Br)c1,109*,1,-1,87*,60*,2,55*,Full FLuc ctr=32
Nc1nc(-c2ccccc2)nc(-c2ccccc2O)n1,3,-2,11,62*,-2,0,25,
Cc1cccc(NC(=O)CSc2nc3c([nH]c4ccccc43)c(=O)n2C)c1,20,18,32,65*,-7,9,1,
COc1cc(C(=O)NCC(=O)OC(C)C(=O)Nc2ncc(Cl)cc2Cl)cc(OC)c1OC (stereo not drawn),1,1,10,-17,-24,-1,·,
CC(C)(C)c1ccc(C2CC2C(=O)N/N=C\c2ccc[nH]2)cc1 (stereo not drawn),109*,4,0,84*,60*,4,73*,Full FLuc ctr=31
CC1CCC(NC(=O)c2cc(C3CC3)nn2-c2ccccc2)CC1 (stereo not drawn),1,7,·,2,·,5,·,
CN(C(=O)CSc1ncnc2sccc12)C1CCCCC1,-6,2,·,-124,·,4,·,
CCN(c1ccccc1)S(=O)(=O)c1ccc(C(=O)N(CCCN(C)C)c2nc3cc4c(cc3s2)OCO4)cc1,-13,1,5,65*,24,1,49*,Full FLuc ctr=48*
